Test results from ChEMBL document CHEMBL1124476, “1-(2-aminoethyl)-6-aryl-4H- [1,2,4]triazolo[4,3-a][1,4]benzodiazepines with diuretic and natriuretic activity” (J Med Chem, 1989).

Columns and labels:
[1] = Diuretic activity at 40 mg/kg (screening dose-82.4 umol/kg) in […] in a one stage experiment; T/C = urine vol of treated rats / urine vol of control rats; assay type: functional
Summary of the method: (§1)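 40 mg/kg given by gavage in 25 mL/kg 0.9% saline with 0.5% (carboxymethyl)cellulose. Four rats per agent, two per metabolism cage; 20 controls; 5 h urine. T/C = treated/control urine volume. Stage-1 T/C of 1.66 or more leads to stage 2; product T/C1·T/C2 of 3.34 or more counts as active.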

[2] = Diuretic activity at 40 mg/kg (screening dose-103.9 umol/kg) in […] in a one stage experiment; T/C = urine vol of treated rats / urine vol of control rats; assay type: functional; summary of the method: as §1
[3] = Diuretic activity at 40 mg/kg (screening dose-82.5 umol/kg) in […] in a one stage experiment; T/C = urine vol of treated rats / urine vol of control rats; assay type: functional; summary of the method: as §1
[4] = tested on: Rattus norvegicus; test: Mean excretion of potassium in conscious rats at a dose of 30 mg/kg given orally; assay type: ADME, organism-based; parameters: dose 30 mg/kg, route oral; conditions: in vivo, po
Summary of the method: (§2)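 Secondary dose-response in male Sprague-Dawley rats (~160 g), fasted and hydrated as in the primary screen. Oral gavage at 0.3-100 mg/kg in 25 mL/kg saline/0.5% CMC, three cages of two rats per dose. Urine collected 5 h; Na, K, Cl, HCO3 measured. Values are mean excretion (mequiv), compared with controls at P < 0.05.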

[5] = organism: Rattus norvegicus; test: […]; assay type: ADME, organism-based, Urine; parameters: dose 10 mg/kg, route oral; conditions: in vivo, po, 10 mg/kg
Summary of the method: (§3)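 Male Sprague-Dawley rats, about 160 g, fasted 24 h and water withheld 1 1/2 h beforehand; food and water withheld during the test. Dosing by gavage with 25 mL/kg 0.9% saline containing 0.5% (carboxymethyl)cellulose, agent dissolved or suspended. Three cages of two rats each per dose, held in metabolism cages. Urine collected over 5 h. Volume given in mL, Na+ in mequiv. Significance versus control at P < 0.05.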

[6] = tested on: Rattus norvegicus; test: Mean excretion of potassium in conscious rats at a dose of 0.3 mg/kg given orally; assay type: ADME, organism-based; parameters: dose 0.3 mg/kg, route oral; conditions: in vivo, po; summary of the method: as §2
[7] = organism: Rattus norvegicus; test: […]; assay type: ADME, organism-based, Urine; parameters: dose 30 mg/kg, route oral; conditions: in vivo, po, 30 mg/kg; summary of the method: as §3
[8] = organism: Rattus norvegicus; test: […]; assay type: ADME, organism-based, Urine; parameters: dose 3 mg/kg, route oral; conditions: in vivo, po, 3 mg/kg; summary of the method: as §3
[9] = tested on: Rattus norvegicus; test: Mean excretion of chloride in conscious rats at a dose of 10 mg/kg given orally; assay type: ADME, organism-based; parameters: dose 10 mg/kg, route oral; conditions: in vivo, po; summary of the method: as §2
[10] = tested on: Rattus norvegicus; test: Mean excretion of sodium in conscious rats at a dose of 10 mg/kg given orally; assay type: ADME, organism-based; parameters: dose 10 mg/kg, route oral; conditions: in vivo, po; summary of the method: as §3
[11] = organism: Rattus norvegicus; test: […]; assay type: ADME, organism-based, Urine; parameters: dose 0.3 mg/kg, route oral; conditions: in vivo, po, 0.3 mg/kg
Summary of the method: (§4)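 Dose-response test in male Sprague-Dawley rats of about 160 g, fasted 24 h, with water withheld 1½ h before and during the test. Each rat got a single gavage of 25 mL/kg 0.9% saline with 0.5% carboxymethylcellulose carrying the agent (0.3–100 mg/kg range). Rats were housed two per metabolism cage, and urine was collected for 5 h. Mean urine volume (mL) was compared with controls (P < 0.05).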

[12] = tested on: Rattus norvegicus; test: Mean excretion of chloride in conscious rats at a dose of 30 mg/kg given orally; assay type: ADME, organism-based; parameters: dose 30 mg/kg, route oral; conditions: in vivo, po; summary of the method: as §2
[13] = Diuretic activity at 40 mg/kg (screening dose-87.7 umol/kg) in […] in a one stage experiment; T/C = urine vol of treated rats / urine vol of control rats; assay type: functional; summary of the method: as §1
[14] = tested on: Rattus norvegicus; test: Mean excretion of chloride in conscious rats at a dose of 100 mg/kg given orally; assay type: ADME, organism-based; parameters: dose 100 mg/kg, route oral; conditions: in vivo, po; summary of the method: as §2
[15] = tested on: Rattus norvegicus; test: Mean excretion of chloride in conscious rats at a dose of 3.0 mg/kg given orally; assay type: ADME, organism-based; parameters: dose 3 mg/kg, route oral; conditions: in vivo, po; summary of the method: as §2
[16] = organism: Rattus norvegicus; test: […]; assay type: ADME, organism-based, Urine; parameters: dose 1 mg/kg, route oral; conditions: in vivo, po, 1 mg/kg; summary of the method: as §4
[17] = organism: Rattus norvegicus; test: […]; assay type: ADME, organism-based, Urine; parameters: dose 100 mg/kg, route oral; conditions: in vivo, po, 100 mg/kg; summary of the method: as §3
[18] = tested on: Rattus norvegicus; test: Mean excretion of sodium in conscious rats at a dose of 100 mg/kg given orally; assay type: ADME, organism-based; parameters: dose 100 mg/kg, route oral; conditions: in vivo, po; summary of the method: as §3
[19] = tested on: Rattus norvegicus; test: Mean excretion of Cl- in conscious rats at a dose of 0.3 mg/kg given orally; assay type: ADME, organism-based, Urine; parameters: dose 0.3 mg/kg, route oral; conditions: in vivo, po; summary of the method: as §4
[20] = tested on: Rattus norvegicus; test: Mean excretion of potassium in conscious rats at a dose of 10 mg/kg given orally; assay type: ADME, organism-based; parameters: dose 10 mg/kg, route oral; conditions: in vivo, po; summary of the method: as §2
[21] = tested on: Rattus norvegicus; test: Mean excretion of potassium in conscious rats at a dose of 3.0 mg/kg given orally; assay type: ADME, organism-based; parameters: dose 3 mg/kg, route oral; conditions: in vivo, po; summary of the method: as §2
[22] = tested on: Rattus norvegicus; test: Mean excretion of potassium in conscious rats at a dose of 100 mg/kg given orally; assay type: ADME, organism-based; parameters: dose 100 mg/kg, route oral; conditions: in vivo, po; summary of the method: as §2
[23] = tested on: Rattus norvegicus; test: Mean excretion of sodium in conscious rats at a dose of 0.3 mg/kg given orally; assay type: ADME, organism-based; parameters: dose 0.3 mg/kg, route oral; conditions: in vivo, po; summary of the method: as §3
[24] = tested on: Rattus norvegicus; test: Mean excretion of sodium in conscious rats at a dose of 3.0 mg/kg given orally; assay type: ADME, organism-based; parameters: dose 3 mg/kg, route oral; conditions: in vivo, po; summary of the method: as §3
[25] = tested on: Rattus norvegicus; test: Mean excretion of potassium in conscious rats at a dose of 1.0 mg/kg given orally; assay type: ADME, organism-based; parameters: dose 1 mg/kg, route oral; conditions: in vivo, po; summary of the method: as §2
[26] = tested on: Rattus norvegicus; test: Mean excretion of […] in conscious rats at a dose of 1.0 mg/kg given orally; assay type: ADME, organism-based; parameters: dose 1 mg/kg, route oral; conditions: in vivo, po; summary of the method: as §3
[27] = Diuretic activity at 40 mg/kg (screening dose 87.7 umol/kg) in […] in a two stage experiment; T/C1.2 = urine vol of treated rats / urine vol of control rats; assay type: functional; summary of the method: as §1
[28] = tested on: Rattus norvegicus; test: Mean excretion of chloride in conscious rats at a dose of 1.0 mg/kg given orally; assay type: ADME, organism-based; parameters: dose 1 mg/kg, route oral; conditions: in vivo, po; summary of the method: as §2
[29] = tested on: Rattus norvegicus; test: Mean excretion of sodium in conscious rats at a dose of 30 mg/kg given orally; assay type: ADME, organism-based; parameters: dose 30 mg/kg, route oral; conditions: in vivo, po; summary of the method: as §3

For `CN(C)CC(c1ccccc1)c1nnc2n1-c1ccc(S(C)(=O)=O)cc1C(c1ccccc1)=NC2` (centres undefined), the “T/C 1” value [1] was 0.7.
In the case of `Clc1ccc2c(c1)C(c1ccccc1)=NCc1nnc(Cc3ccccc3)n1-2`, the “T/C 1” value [2] is reported as 0.96.
With `COC(CN(C)C)c1nnc2n1-c1ccc(Cl)cc1C(c1ccccc1)=NC2` (centres undefined) the “T/C 1” value [3] was 1.32.
In the case of `CC1N=C(c2ccccc2)c2cc(Cl)ccc2-n2c1nnc2C(CN(C)C)c1ccccc1` (centres undefined), the “Mean excretion of K+” value [4] is reported as 0.24 m equiv, the Mean urine volume [5] is reported as 7.53 mL and the “Mean excretion of K+” value [6] is reported as 0.24 m equiv. The Mean urine volume [7] was 9.56 mL, the Mean urine volume [8] was 4.96 mL and the “Mean excretion of Cl-” value [9] was 1.33 m equiv. For the same molecule, the “Mean excretion of Na+” value [10] was 1.33 m equiv, the Mean urine volume [11] was 3.97 mL and the “Mean excretion of Cl-” value [12] was 1.64 m equiv. For the same molecule, the “T/C 1” value [13] was 3.05, the “Mean excretion of Cl-” value [14] was 1.9 m equiv and the “Mean excretion of Cl-” value [15] was 0.91 m equiv. The Mean urine volume [16] was 4.39 mL, the Mean urine volume [17] was 10.66 mL and the “Mean excretion of Na+” value [18] was 2.04 m equiv. For the same molecule, the “Mean excretion of Cl-” value [19] was 0.82 m equiv, the “Mean excretion of K+” value [20] was 0.22 m equiv and the “Mean excretion of K+” value [21] was 0.24 m equiv. The “Mean excretion of K+” value [22] was 0.21 m equiv, the “Mean excretion of Na+” value [23] was 0.74 m equiv and the “Mean excretion of Na+” value [24] was 0.86 m equiv. The “Mean excretion of K+” value [25] was 0.19 m equiv, the “Mean excretion of Na+” value [26] was 0.82 m equiv and the “T/C 1.2” value [27] was 7.05. The “Mean excretion of Cl-” value [28] was 0.86 m equiv and the “Mean excretion of Na+” value [29] was 1.65 m equiv.
